From ChEMBL document CHEMBL1154928, “SAR and optimization of thiazole analogs as potent stearoyl-CoA desaturase inhibitors” (Bioorg Med Chem Lett, 2010)
Each block holds one molecule with its values, some of them ahead of it. Calls of active or inactive are those of the source. The calls are words filed in the database; no cut-off is given here.

Assays:
Stearoyl-CoA desaturase = target: T1, Stearoyl-CoA desaturase (Homo sapiens, UniProt O00767); assay: Inhibition of SCD1 in human HepG2 cells assessed as [14C]stearic acid to [14C]oleic acid conversion pretreated 15 mins before [14C]stearic acid addition measured after 4 hrs by HPLC based scintillation assay; format: cell-based
T1 sequence (O00767 whole entry): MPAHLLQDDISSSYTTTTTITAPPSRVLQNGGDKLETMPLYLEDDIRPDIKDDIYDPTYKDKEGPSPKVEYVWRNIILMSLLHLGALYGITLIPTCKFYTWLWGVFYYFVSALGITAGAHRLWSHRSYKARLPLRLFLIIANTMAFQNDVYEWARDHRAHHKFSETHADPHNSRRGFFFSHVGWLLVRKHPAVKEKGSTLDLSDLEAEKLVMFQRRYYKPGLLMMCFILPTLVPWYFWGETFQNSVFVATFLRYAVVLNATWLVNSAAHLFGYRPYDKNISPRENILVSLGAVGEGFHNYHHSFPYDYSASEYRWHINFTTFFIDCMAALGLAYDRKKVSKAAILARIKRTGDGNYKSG

Acyl-CoA desaturase 1 = target: T2, Acyl-CoA desaturase 1 (Rattus norvegicus, UniProt P07308); assay: Inhibition of SCD1 in Wistar rat liver microsome assessed as [3H]stearoyl-CoA to [3H]oleoyl-CoA conversion pretreated 1 hr before [3H]stearoyl-CoA addition measured after 60 mins by HPLC based scintillation assay; format: microsomes
T2 sequence (P07308 whole entry): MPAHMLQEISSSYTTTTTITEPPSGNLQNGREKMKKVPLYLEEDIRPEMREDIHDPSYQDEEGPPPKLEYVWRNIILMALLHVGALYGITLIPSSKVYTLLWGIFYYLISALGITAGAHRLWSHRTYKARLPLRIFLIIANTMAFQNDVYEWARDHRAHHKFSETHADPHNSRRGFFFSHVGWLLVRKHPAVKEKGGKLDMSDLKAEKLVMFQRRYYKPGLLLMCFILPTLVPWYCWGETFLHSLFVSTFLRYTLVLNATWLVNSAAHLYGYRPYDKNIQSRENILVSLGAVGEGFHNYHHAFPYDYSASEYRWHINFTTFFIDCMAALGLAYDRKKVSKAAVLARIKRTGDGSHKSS

[1] = Oral bioavailability in C57BL/6 mouse at 10 mg/kg; format: ADME, organism-based, C57BL6; conditions: in vivo
[2] = AUC (0 to 24 hrs) in C57BL/6 mouse at 10 mg/kg, po; format: ADME, organism-based, C57BL6; set-up: time < 24 hr, dose 10 mg/kg, route oral; conditions: plasma
Mus musculus [3] = assay: Toxicity in C57BL/6 mouse assessed as partial eye closure at 0.2 mg/kg, po dosed QD for 7 days; format: organism-based, C57BL6; set-up: dose 0.2 mg/kg, route oral; conditions: in vivo, 168 h
Mus musculus [4] = assay: Inhibition of SCD in po dosed C57BL/6 mouse liver assessed as [14C]stearic acid to [14C]oleic acid conversion after 3 hrs by liver SCD activity index; format: functional; conditions: C57BL6, Liver
How it was run: (§1)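 In vivo SCD activity was measured in mice fed a high carbohydrate diet and dosed orally. At 3 h, [1-14C]-stearic acid tracer was given intravenously and its conversion to [1-14C]-oleic acid in liver lipids was followed. The SCD activity index is the 14C-oleic/14C-stearic acid ratio. Liver compound concentration was also measured, and the ED50 was derived from the dose-response.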

Mus musculus [5] = assay: Toxicity in C57BL/6 mouse assessed as progressive alopecia at 0.2 mg/kg, po dosed QD for 7 days; format: organism-based, C57BL6; set-up: dose 0.2 mg/kg, route oral; conditions: in vivo, 168 h
[6] = Ratio of drug level in liver to plasma in C57BL/6 mouse at 10 mg/kg, po after 6 hrs; format: ADME, organism-based, C57BL6; set-up: dose 10 mg/kg, route oral
How it was run: (§2)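 Tissue distribution was measured in C57BL6 mice 6 h after a single 10 mg/kg oral dose. Compound levels were determined in liver, adipose tissue and plasma, and tissue-to-plasma ratios were calculated.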

[7] = Drug level in C57BL/6 mouse liver at 1 mg/ kg, po after 3 hrs; format: ADME, organism-based, C57BL6; set-up: dose 1 mg/ kg, route oral; conditions: read-out: Drug uptake; how it was run: as §1
[8] = Drug level in C57BL/6 mouse blood at 0.1 mg/ kg, po after 3 hrs; format: ADME, organism-based, C57BL6; set-up: dose 0.1 mg/ kg, route oral; conditions: read-out: Drug uptake
[9] = Drug level in C57BL/6 mouse liver at 0.1 mg/ kg, po after 3 hrs; format: ADME, organism-based, C57BL6; set-up: dose 0.1 mg/ kg, route oral; conditions: read-out: Drug uptake; how it was run: as §1
Mus musculus [10] = assay: Inhibition of SCD in C57BL/6 mouse liver assessed as [14C]stearic acid to [14C]oleic acid conversion at 0.1 mg/kg, po after 3 hrs by liver SCD activity index; format: functional, organism-based; set-up: dose 0.1 mg/kg; conditions: C57BL6; how it was run: as §1
[11] = Biodistribution in C57BL/6 mouse skin at 10 mg/kg, po after 6 hrs; format: ADME, organism-based, C57BL6, Zone of skin; set-up: dose 10 mg/kg, route oral; conditions: read-out: Drug uptake
[12] = Plasma concentration in C57BL/6 mouse at 10 mg/kg, po after 6 hrs; format: ADME, organism-based, C57BL6; set-up: dose 10 mg/kg, route oral; how it was run: as §2
Mus musculus [13] = assay: Antiobesity activity in C57BL/6 mouse assessed as reduction in high fat diet-induced body weight gain at 0.2 mg/kg, po dosed QD for 4 weeks relative to control; format: functional, C57BL6; set-up: scale not given: the % may be the effect or the level left
[14] = Ratio of drug level in adipose tissue to plasma in C57BL/6 mouse at 10 mg/kg, po after 6 hrs; format: ADME, organism-based, C57BL6; set-up: dose 10 mg/kg, route oral; how it was run: as §2
[15] = Biodistribution in C57BL/6 mouse liver at 10 mg/kg, po after 6 hrs; format: ADME, organism-based, C57BL6; set-up: dose 10 mg/kg, route oral; conditions: read-out: Drug uptake; how it was run: as §2
[16] = Drug level in C57BL/6 mouse blood at 1 mg/ kg, po after 3 hrs; format: ADME, organism-based, C57BL6; set-up: dose 1 mg/ kg, route oral; conditions: read-out: Drug uptake
Mus musculus [17] = assay: Antidiabetic activity in C57BL/6 mouse assessed as reduction in plasma glucose level at 0.2 mg/kg, po dosed QD for 4 weeks; format: functional, C57BL6; set-up: scale not given: the % may be the effect or the level left
Mus musculus [18] = assay: Inhibition of SCD in C57BL/6 mouse liver assessed as [14C]stearic acid to [14C]oleic acid conversion at 0.3 mg/kg, po after 3 hrs by liver SCD activity index; format: functional; conditions: C57BL6, Liver; how it was run: as §1
Mus musculus [19] = assay: Inhibition of SCD in C57BL/6 mouse liver assessed as [14C]stearic acid to [14C]oleic acid conversion at 1 mg/kg, po after 3 hrs by liver SCD activity index; format: functional; conditions: C57BL6, Liver; how it was run: as §1
[20] = Drug level in C57BL/6 mouse liver at 0.3 mg/ kg, po after 3 hrs; format: ADME, organism-based, C57BL6; set-up: dose 0.3 mg/ kg, route oral; conditions: read-out: Drug uptake; how it was run: as §1
[21] = Plasma concentration in C57BL/6 mouse at 0.3 mg/kg, po dosed QD for 3 days and measured on day 3; format: ADME, organism-based, C57BL6; set-up: dose 0.3 mg/kg, route oral
How it was run: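 C57BL6 mice on a high fat diet were dosed orally once daily for 3 days at 0.3 mg/kg. Plasma was sampled on day 3 at the terminal 24 h post-dose point.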

[22] = Drug level in C57BL/6 mouse blood at 0.3 mg/ kg, po after 3 hrs; format: ADME, organism-based, C57BL6; set-up: dose 0.3 mg/ kg, route oral; conditions: read-out: Drug uptake
Mus musculus [23] = assay: Antidiabetic activity in C57BL/6 mouse assessed as reduction in insulin level at 0.2 mg/kg, po dosed QD for 4 weeks; format: functional, C57BL6; set-up: scale not given: the % may be the effect or the level left
[24] = Biodistribution in C57BL/6 mouse adipose tissue at 10 mg/kg, po after 6 hrs; format: ADME, organism-based, C57BL6; set-up: dose 10 mg/kg, route oral; conditions: read-out: Drug uptake; how it was run: as §2

SMILES: NC(=O)c1nc(N2CCC(Oc3ccccc3C(F)(F)F)CC2)no1
IC50 (Acyl-CoA desaturase 1): 1630 nM

SMILES: NC(=O)c1nnc(N2CCC(Oc3ccccc3C(F)(F)F)CC2)o1
IC50 (Stearoyl-CoA desaturase): 199 nM
IC50 (Acyl-CoA desaturase 1): 83 nM

SMILES: NC(=O)c1csc(N2CCC(Oc3ccccc3C(F)(F)F)CC2)n1
IC50 (Stearoyl-CoA desaturase): 6520 nM
IC50 (Acyl-CoA desaturase 1): 676 nM

SMILES: O=C1CCCN1c1cnc(N2CCC(Oc3ccccc3C(F)(F)F)CC2)s1
IC50 (Stearoyl-CoA desaturase): 174 nM
IC50 (Acyl-CoA desaturase 1): 164 nM

SMILES: NC(=O)c1nnc(N2CCC(Oc3ccccc3C(F)(F)F)CC2)[nH]1
IC50 (Stearoyl-CoA desaturase): 2820 nM
IC50 (Acyl-CoA desaturase 1): 127 nM

SMILES: NC(=O)c1cnc(N2CCN(S(=O)(=O)c3ccccc3C(F)(F)F)CC2)s1
IC50 (Acyl-CoA desaturase 1): > 3000 nM

SMILES: NC(=O)c1cnc(N2CCN(C(=O)c3ccccc3C(F)(F)F)CC2)s1
IC50 (Stearoyl-CoA desaturase): 254 nM
Activity (Mus musculus [3]): Toxic
ED50 (Mus musculus [4]): 3 mg/kg
Activity (Mus musculus [5]): Toxic
IC50 (Acyl-CoA desaturase 1): 106 nM

SMILES: COC(=O)Nc1cnc(N2CCC(Oc3ccccc3C(F)(F)F)CC2)s1
IC50 (Stearoyl-CoA desaturase): 775 nM
IC50 (Acyl-CoA desaturase 1): 750 nM

SMILES: NC(=O)c1cnc(N2CC[C@@H](Oc3ccccc3C(F)(F)F)C2)s1
IC50 (Acyl-CoA desaturase 1): > 20000 nM

SMILES: NC(=O)Nc1cnc(N2CCC(Oc3ccccc3C(F)(F)F)CC2)s1
IC50 (Acyl-CoA desaturase 1): 150 nM

SMILES: Cc1nnc(-c2cnc(N3CCC(Oc4ccccc4C(F)(F)F)CC3)s2)s1
IC50 (Acyl-CoA desaturase 1): 750 nM

Stronger by IC50 (Acyl-CoA desaturase 1), values ahead:

IC50 (Stearoyl-CoA desaturase): 153 nM
IC50 (Acyl-CoA desaturase 1): 76 nM
SMILES: NC(=O)c1cnc(N2CCN(Cc3ccccc3C(F)(F)F)CC2)s1

IC50 (Stearoyl-CoA desaturase): 84 nM
IC50 (Acyl-CoA desaturase 1): 12 nM
SMILES: NC(=O)c1cnc(N2CC[C@H](Oc3ccccc3C(F)(F)F)C2)s1

bioavailability [1]: 33%
IC50 (Stearoyl-CoA desaturase): 16 nM
AUC(0-t) at 24 h [2]: 2.9 µM·h
IC50 (Acyl-CoA desaturase 1): 4 nM
SMILES: FC(F)(F)c1ccccc1OC1CCN(c2ncc(-c3ncon3)s2)CC1

IC50 (Stearoyl-CoA desaturase): 55 nM
IC50 (Acyl-CoA desaturase 1): 14 nM
SMILES: FC(F)(F)c1ccccc1OC1CCN(c2ncc(-c3ncco3)s2)CC1

bioavailability [1]: 24%
IC50 (Stearoyl-CoA desaturase): 39 nM
AUC(0-t) at 24 h [2]: 3.5 µM·h
IC50 (Acyl-CoA desaturase 1): 15 nM
SMILES: Cc1nc(-c2cnc(N3CCC(Oc4ccccc4C(F)(F)F)CC3)s2)no1

IC50 (Stearoyl-CoA desaturase): 10 nM
IC50 (Acyl-CoA desaturase 1): 3 nM
SMILES: NC(=O)c1cnc(N2CCC(Oc3ccccc3C(F)(F)F)CC2)s1

IC50 (Stearoyl-CoA desaturase): 24 nM
IC50 (Acyl-CoA desaturase 1): 4 nM
SMILES: NC(=O)c1cnc(N2CCC(Sc3ccccc3C(F)(F)F)CC2)s1

IC50 (Stearoyl-CoA desaturase): 65 nM
IC50 (Acyl-CoA desaturase 1): 34 nM
SMILES: FC(F)(F)c1ccccc1OC1CCN(c2ncc(-c3nnco3)s2)CC1

IC50 (Stearoyl-CoA desaturase): 14 nM
IC50 (Acyl-CoA desaturase 1): 8 nM
SMILES: NC(=O)c1cc(N2CCC(Oc3ccccc3C(F)(F)F)CC2)no1

Kp at 6 h [6]: 6
concentration at 3 h [7]: 5700 nM
concentration at 3 h [8]: < 25 nM
concentration at 3 h [9]: 600 nM
concentration at 6 h [11]: 1800 nM
bioavailability [1]: 48%
IC50 (Stearoyl-CoA desaturase): 1 nM
concentration at 6 h [12]: 1100 nM
Kp at 6 h [14]: 8
concentration at 6 h [15]: 6700 nM
AUC(0-t) at 24 h [2]: 16.8 µM·h
concentration at 3 h [16]: 180 nM
concentration at 3 h [20]: 1900 nM
IC50 (Acyl-CoA desaturase 1): 1 nM
concentration at 72 h [21]: 180 nM
concentration at 3 h [22]: < 25 nM
concentration at 6 h [24]: 8900 nM
SMILES: OCc1nc(-c2cnc(N3CCC(Oc4ccccc4C(F)(F)F)CC3)s2)no1
inhibition (Mus musculus [10]): inactive
Activity (Mus musculus [13]): 24%
Activity (Mus musculus [3]): Toxic
Activity (Mus musculus [17]): 24%
ED50 (Mus musculus [4]): 0.3 mg/kg
inhibition in vivo at 0.3 mg/kg (Mus musculus [18]): 45%
Activity (Mus musculus [5]): Toxic
inhibition in vivo at 1 mg/kg (Mus musculus [19]): 89%
Activity (Mus musculus [23]): 4%

IC50 (Stearoyl-CoA desaturase): 1020 nM
IC50 (Acyl-CoA desaturase 1): 41 nM
SMILES: NS(=O)(=O)c1cnc(N2CCC(Oc3ccccc3C(F)(F)F)CC2)s1

IC50 (Stearoyl-CoA desaturase): 7 nM
IC50 (Acyl-CoA desaturase 1): 3 nM
SMILES: NC(=O)c1nnc(N2CCC(Oc3ccccc3C(F)(F)F)CC2)s1
